Measurements gathered from unrelated publications.
Each line is one published result; the experiments were not run side by side.
Target: Cyclin-dependent kinase 13 (CDK13, Homo sapiens, UniProt Q14004)

Structure (SMILES)	observed	technique	tested at	remaining binding
C[C@@H]1CCN(c2nccc(-c3cnn4ncccc34)n2)C1	binding		1 µM	72%
COCCOc1nc(-c2ccc(Cl)nc2)nc2c1CN(C(=O)c1ncn3ccccc13)CC2	cell-free assay	competition with immobilised ligand	0.1 µM	100%
c1cncc(-c2cccc(Nc3nccc(NC4CCCCC4)n3)c2)c1	binding	competition with immobilised ligand	10 µM	100%
CN(CCCC(F)(F)F)c1nccc(-c2cnn3ncccc23)n1	binding		1 µM	100%
Cc1c[nH]c2nccc(Oc3c(F)cc(Nc4cc(Cl)nc(N)n4)cc3F)c12	cell-free assay	competition with immobilised ligand	0.1 µM	73%
CN(c1nccc(-c2cnn3ncccc23)n1)C1CC1	binding		1 µM	100%
CC(=O)c1c(NS(C)(=O)=O)c2cc(-c3ccc(Cl)cc3)c(-c3ccc(Cl)cc3Cl)nc2n(C)c1=O	cell-free assay	competition with immobilised ligand	1 µM	96%
O=C(c1ccc(Nc2ncc(Cl)c(-c3cc4ccccc4s3)n2)cc1)N1CCC(N2CCCC2)CC1	binding	competition with immobilised ligand	1 µM	36%
COc1ncc2cc3ccccc3nc2c1C#N	cell-free assay	competition with immobilised ligand	5 µM	92%
O=C(NCCCN1CCOCC1)c1ccc(Nc2ncc(Cl)c(-c3ccc(Cl)s3)n2)cc1	binding	competition with immobilised ligand	1 µM	34%
N#CC1(c2ccccn2)CCN(Cc2cc(C(=O)N3CCCC3)c(=O)n3ccccc23)CC1	cell-free assay	competition with immobilised ligand	1 µM	100%
N[C@H]1CCN(c2nccc(-c3cnn4ncccc34)n2)C1	binding		1 µM	64%
COc1cnc(Nc2cccc(S(N)(=O)=O)c2)nc1N1CCN(c2ccccc2)C(=O)C1	binding	competition with immobilised ligand	1 µM	94%
Nc1ncc2c(n1)-c1c([nH]c3ccc(C#CC4CC4)cc13)CCCC2	binding	competition with immobilised ligand	1 µM	84%
c1cnn2ncc(-c3ccnc(N4CCC45COC5)n3)c2c1	binding		1 µM	87%
O=C(Nc1cccnn1)N1CCC(=Cc2cccc(Oc3ccc(C(F)(F)F)cn3)c2)CC1	cell-free assay	competition with immobilised ligand	1 µM	100%
Cc1cnc(Nc2ccc(C(=O)N3CCC(N4CCCC4)CC3)cc2)nc1-c1cc2ccccc2s1	binding	competition with immobilised ligand	1 µM	50%
O=C(Nc1c[nH]nc1C(=O)NC1CCNCC1)c1cc(F)cc(F)c1	binding	competition with immobilised ligand	1 µM	100%
Cc1c(C(=O)O)cc(-c2ccc(C3CCNCC3)cc2)c2ccc(-c3ccc(C(F)(F)F)cc3)cc12	binding	competition with immobilised ligand	1 µM	100%
